Results from ChEMBL document CHEMBL3232837, “Synthesis and evaluation of new Hsp90 inhibitors based on a 1,4,5-trisubstituted 1,2,3-triazole scaffold” (J Med Chem, 2014).
Active and inactive are the calls of the source. The calls are words filed in the database; no cut-off is given here.

What was measured:
[1] = system: Mus musculus; experiment: Toxicity in CD-1 nude mouse xenografted with human GTL16 cells overexpressing c-Met assessed as body weight loss at 5 mg/kg, ip administered as q4d/week for 2 weeks starting 3 days after tumor injection measured on day 5 post last dose relative to vehicle-treated control; type: organism-based; design: dose 5 mg/kg, route intraperitoneal; details: in vivo
Outline: (§1)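 Female athymic nude mice carrying s.c. xenografts, dosed i.p. (mg/10 mL/kg per administration) starting 3 days after tumor injection. BWL% = 100 − (mean BW day x/mean BW day 1 × 100), day 1 being the first treatment day. Maximum BWL% recorded. Lethal toxicity counted as deaths before the first control death.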

[2] = system: Mus musculus; experiment: (§2) In vivo inhibition of HSP90 in human GTL16 cells overexpressing c-Met xenografted in CD-1 nude mouse assessed as downregulation of AKT protein expression at 8 mg/kg, ip administered as q4d/week for 2 weeks starting 3 days after tumor injection measured at 6 hrs post last dose by Western blot analysis; type: functional, organism-based; design: dose 8 mg/kg
Outline: (§3)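 Nude-mouse s.c. xenografts given i.p. compound from day 3. Tumors excised 2 h (A431) or 6 h (GTL-16) after last dose and homogenized in tissue protein extraction reagent with 10 µg/ml protease inhibitor cocktail. Whole lysates analysed by Western blot with actin as loading control; two tumor samples per group shown.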

[3] = system: Mus musculus; experiment: In vivo inhibition of HSP90 in human GTL16 cells overexpressing c-Met xenografted in CD-1 nude mouse assessed as induction of HSP70 protein expression at 8 mg/kg, ip administered as q4d/week for 2 weeks starting 3 days after tumor injection measured at 6 hrs post last dose by Western blot analysis; type: functional, organism-based; design: dose 8 mg/kg; outline: as §3
[4] = system: Mus musculus; experiment: Toxicity in CD-1 nude mouse xenografted with human A431 cells overexpressing EGFR assessed as mortality at 8 mg/kg, ip administered as q4d/week for 2 weeks starting 3 days after tumor injection measured on day 5 post last dose relative to vehicle-treated control; type: organism-based, A-431; design: dose 8 mg/kg, route intraperitoneal; details: in vivo
Outline: (§4)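 S.c. right-flank xenografts, 5 × 10^6 cells, in female athymic nude mice 5-6 weeks old. Intraperitoneal dosing in 10 mL/kg from day 3 post-implant. Lethal toxicity counted as deaths in treated mice occurring before the first control mouse died, reported as dead/treated (8 per group). Body weight loss was also tracked from the first treatment day.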

[5] = system: Mus musculus; experiment: In vivo inhibition of HSP90 in human A431 cells overexpressing EGFR xenografted in CD-1 nude mouse assessed as induction of HSP70 protein expression at 8 mg/kg, ip administered as q4d/week for 2 weeks starting 3 days after tumor injection measured at 2 hrs post last dose by Western blot analysis; type: functional, organism-based; design: dose 8 mg/kg; details: A-431; outline: as §3
[6] = system: Mus musculus; experiment: In vivo inhibition of HSP90 in human A431 cells overexpressing EGFR xenografted in CD-1 nude mouse assessed as downregulation of CDK4 protein expression at 8 mg/kg, ip administered as q4d/week for 2 weeks starting 3 days after tumor injection measured at 2 hrs post last dose by Western blot analysis; type: functional, organism-based; design: dose 8 mg/kg; details: A-431; outline: as §3
[7] = system: Mus musculus; experiment: Toxicity in CD-1 nude mouse xenografted with human GTL16 cells overexpressing c-Met assessed as mortality at 5 mg/kg, ip administered as q4d/week for 2 weeks starting 3 days after tumor injection measured on day 5 post last dose relative to vehicle-treated control; type: organism-based; design: dose 5 mg/kg, route intraperitoneal; details: in vivo; outline: as §4
[8] = system: Mus musculus; experiment: as §2, with “c-Met” for “AKT”; type: functional, organism-based; design: dose 8 mg/kg; outline: as §3
[9] = target: Heat shock protein HSP 90-beta (Homo sapiens) (UniProt P08238); experiment: Inhibition of HSP90 in human A431 cells overexpressing EGFR assessed as downregulation of AKT protein expression after 24 hrs by Western blot analysis; type: cell-based; details: A-431
Heat shock protein HSP 90-beta (Homo sapiens), sequence (P08238 whole entry): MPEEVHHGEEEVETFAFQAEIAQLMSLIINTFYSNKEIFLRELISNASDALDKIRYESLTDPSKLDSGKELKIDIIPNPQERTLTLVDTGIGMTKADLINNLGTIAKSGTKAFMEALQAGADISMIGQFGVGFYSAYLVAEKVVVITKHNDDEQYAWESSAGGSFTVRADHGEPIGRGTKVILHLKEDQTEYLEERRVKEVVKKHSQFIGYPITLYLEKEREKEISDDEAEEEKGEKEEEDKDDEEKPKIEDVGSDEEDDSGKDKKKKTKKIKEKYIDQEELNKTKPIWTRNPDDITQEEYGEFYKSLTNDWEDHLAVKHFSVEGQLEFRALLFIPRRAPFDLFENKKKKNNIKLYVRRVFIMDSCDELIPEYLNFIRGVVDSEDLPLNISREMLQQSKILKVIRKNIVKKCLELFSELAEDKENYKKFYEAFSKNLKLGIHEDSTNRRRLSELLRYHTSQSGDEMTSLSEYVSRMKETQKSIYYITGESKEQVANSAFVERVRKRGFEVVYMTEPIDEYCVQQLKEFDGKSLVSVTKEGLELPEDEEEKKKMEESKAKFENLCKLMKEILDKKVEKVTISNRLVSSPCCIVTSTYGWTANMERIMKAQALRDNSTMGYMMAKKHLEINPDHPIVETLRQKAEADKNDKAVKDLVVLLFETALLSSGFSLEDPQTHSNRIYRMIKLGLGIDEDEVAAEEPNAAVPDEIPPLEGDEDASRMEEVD
Outline: (§5)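 A431 cells treated 24 h after seeding for 24 h over a concentration range; 17-DMAG 0.2 µM as reference. Cells lysed in RIPA buffer with protease and phosphatase inhibitors, protein measured by Bradford. Equal protein run on SDS-PAGE and blotted to nitrocellulose, then probed for EGFR, Cdk4, Akt, Hsp70 and actin. ECL detection; densitometry normalized to β-actin. Run at least twice.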

[10] = Antitumor activity against human GTL16 cells overexpressing c-Met xenografted in CD-1 nude mouse assessed as tumor growth inhibition at 5 mg/kg, ip administered as q4d/week for 2 weeks starting 3 days after tumor injection measured on day 5 post last dose relative to vehicle-treated control; type: functional; details: GTL 16, ip, route intraperitoneal, read-out: TGI
Outline: (§6)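 Female athymic nude mice, 5-6 weeks old, inoculated s.c. in right flank with 5 × 10^6 exponentially growing tumor cells. Intraperitoneal dosing in 10 mL/kg, starting 3 days post-implant. Tumor volume = d²·D/2 from calipered shortest and longest diameters, measured biweekly. TVI% = 100 − (mean TV treated/mean TV control × 100), scored 5 days after last dose. Mann-Whitney test vs vehicle group; 8 mice per group.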

[11] = target: Heat shock protein HSP 90-beta (Homo sapiens) (UniProt P08238); experiment: Inhibition of HSP90 in human A431 cells overexpressing EGFR assessed as induction of HSP70 protein expression after 24 hrs by Western blot analysis; type: cell-based; details: A-431; outline: as §5
[12] = system: Mus musculus; experiment: Toxicity in CD-1 nude mouse xenografted with human A431 cells overexpressing EGFR assessed as body weight loss at 8 mg/kg, ip administered as q4d/week for 2 weeks starting 3 days after tumor injection measured on day 5 post last dose relative to vehicle-treated control; type: organism-based, A-431; design: dose 8 mg/kg, route intraperitoneal; details: in vivo; outline: as §1
[13] = system: NCI-H460; experiment: Cytotoxicity against human NCI-H460 cells assessed as growth inhibition after 72 hrs by SRB assay; type: functional, cell-based; details: NCI-H460, 72 h
Outline: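 NCI-H460 cells grown in RPMI-1640 with 10% heat-inactivated FBS, seeded at about 10% confluence and allowed 24 h recovery. Exposed to graded drug concentrations or solvent for 72 h. Surviving fraction measured by sulforhodamine B. IC50 is the concentration giving a 50% drop in cell number vs vehicle, from dose-response curve fitting; mean of n=4 with SD.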

[14] = target: Heat shock protein HSP 90-alpha (Homo sapiens, UniProt P07900); experiment: Displacement of GM-FITC from full-length recombinant human Hsp90-alpha after 4 hrs by fluorescence polarization assay
[15] = system: Mus musculus; experiment: In vivo inhibition of HSP90 in human A431 cells overexpressing EGFR xenografted in CD-1 nude mouse assessed as downregulation of AKT protein expression at 8 mg/kg, ip administered as q4d/week for 2 weeks starting 3 days after tumor injection measured at 2 hrs post last dose by Western blot analysis; type: functional, organism-based; design: dose 8 mg/kg; details: A-431; outline: as §3
[16] = system: Mus musculus; experiment: as §2, with “CDK4” for “AKT”; type: functional, organism-based; design: dose 8 mg/kg; outline: as §3
[17] = target: Heat shock protein HSP 90-beta (Homo sapiens) (UniProt P08238); experiment: Inhibition of HSP90 in human A431 cells overexpressing EGFR assessed as downregulation of CDK4 protein expression after 24 hrs by Western blot analysis; type: cell-based; details: A-431; outline: as §5
[18] = system: Mus musculus; experiment: In vivo inhibition of HSP90 in human A431 cells overexpressing EGFR xenografted in CD-1 nude mouse assessed as downregulation of EGFR protein expression at 8 mg/kg, ip administered as q4d/week for 2 weeks starting 3 days after tumor injection measured at 2 hrs post last dose by Western blot analysis; type: functional, organism-based; design: dose 8 mg/kg; details: A-431; outline: as §3
[19] = system: A-431; experiment: Antitumor activity against human A431 cells overexpressing EGFR xenografted in CD-1 nude mouse assessed as tumor growth inhibition at 8 mg/kg, ip administered as q4d/week for 2 weeks starting 3 days after tumor injection measured on day 5 post last dose relative to vehicle-treated control; type: functional; details: A-431, ip, route intraperitoneal, read-out: TGI; outline: as §6
[20] = target: Heat shock protein HSP 90-beta (Homo sapiens) (UniProt P08238); experiment: Inhibition of HSP90 in human A431 cells overexpressing EGFR assessed as downregulation of EGFR protein expression after 24 hrs by Western blot analysis; type: cell-based; details: A-431; outline: as §5

Q: For `CCNC(=O)c1nnn(-c2cc(C(C)C)c(O)cc2O)c1-c1ccc(CN2CCCC(O)C2)cc1` (stereo not given), which Imax [1] is on record?
A: 17%

Q: What about the inhibition [2] of the same molecule?
A: Active

Q: And the inhibition [3]?
A: Active

Q: And the Activity [4]?
A: Non-toxic

Q: What about the inhibition [5] of the same molecule?
A: Active

Q: And the inhibition [6]?
A: Active

Q: What about the Activity [7] of the same molecule?
A: Non-toxic

Q: What about the inhibition [8] of the same molecule?
A: Active

Q: What about the inhibition [9] of the same molecule?
A: Dose-dependent effect

Q: And the inhibition in vivo at 5 mg/kg [10]?
A: 42%

Q: What about the inhibition [11] of the same molecule?
A: Dose-dependent effect

Q: What about the Imax [12] of the same molecule?
A: 7%

Q: What about the IC50 [13] of the same molecule?
A: 62 nM

Q: And the IC50 [14]?
A: 23 nM

Q: What about the inhibition [15] of the same molecule?
A: Active

Q: And the inhibition [16]?
A: Active

Q: And the inhibition [17]?
A: Dose-dependent effect

Q: What about the inhibition [18] of the same molecule?
A: Active

Q: What about the inhibition in vivo at 8 mg/kg [19] of the same molecule?
A: 45%

Q: What about the inhibition [20] of the same molecule?
A: Dose-dependent effect
